From PubChem
TPT1 inh – Candida albicans TPT1 enzyme inhibitors, primary screen, biochemical, fluorescence polarization; recombinant caTPT1, FP RNA substrate dephosphorylation; hit rate 0.81% among 300,000; tRNA 2'-phosphotransferase TPT1 (Candida albicans SC5314); inhibition, % at 5 µM;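 active means inhibition above the mean of all tested compounds plus 3 SD, set per screening campaign, cut at about 24% in these data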;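 further: plate controls were DMSO alone for no effect and ferristatin control at 100 nM for full effect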
Rpn11 inh – Rpn11 (PSMD14) deubiquitinase inhibitors, primary screen, biochemical, fluorescence polarization, uHTS. 26S proteasome non-ATPase regulatory subunit 14 (Homo sapiens), O00487. human 26S proteasome, Ub4-pepOG fluorescence polarization; 20S core pre-blocked with epoxomicin. calls only at 20 µM. hit rate 0.59% among 360,000;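 active means inhibition at 20 µM, scaled to each plate's controls, above about 33%, limit read from the data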
HNF4A DNA FP – change in binding of human HNF4A to DNA, primary screen, biochemical, fluorescence polarization, FITC-DNA; hit rate 0.3% among 360,000; 1 h; activity change, % at 10 µM; AID 1224865, 2016; in the data active means activity change above about 30%, passing the limit was not always enough
Target sequence (P41235 whole entry, looked up): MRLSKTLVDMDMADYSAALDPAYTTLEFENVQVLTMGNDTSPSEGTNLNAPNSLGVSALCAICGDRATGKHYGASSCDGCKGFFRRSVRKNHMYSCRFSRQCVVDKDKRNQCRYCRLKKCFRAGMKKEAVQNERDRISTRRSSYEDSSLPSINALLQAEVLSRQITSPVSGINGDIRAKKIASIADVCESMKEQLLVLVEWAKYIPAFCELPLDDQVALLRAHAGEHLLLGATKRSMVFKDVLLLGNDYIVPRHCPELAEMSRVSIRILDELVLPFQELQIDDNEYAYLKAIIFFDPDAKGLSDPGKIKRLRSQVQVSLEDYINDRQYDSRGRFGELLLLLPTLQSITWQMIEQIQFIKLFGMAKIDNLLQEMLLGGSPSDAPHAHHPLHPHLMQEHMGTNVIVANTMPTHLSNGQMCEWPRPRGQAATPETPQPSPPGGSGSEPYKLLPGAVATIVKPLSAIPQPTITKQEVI
CRFBP-R2 block – antagonists of CRF-BP/CRF-R2 complex, primary screen, cell-based, HEK293, calcium dye fluorescence, uHTS. CRF-induced calcium fluorescence. inhibition, % at 11.8 µM. hit rate 0.59% among 350,000. AID 588475, 2011;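 active means inhibition of the ligand-induced calcium signal above about 50% at the single tested concentration, limit read from the data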
CRFBP-R2 agonist – agonists of CRF-BP/CRF-R2 complex, primary screen, cell-based, HEK293, calcium dye fluorescence, uHTS. CRF-binding protein / CRF receptor 2 complex (human). calcium dye fluorescence (FLIPR); percent of saturating CRF peptide response. activation, % at 13.2 µM. hit rate 0.46% among 350,000. AID 588473, 2011;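 active means activation of at least 50%, plus an integration ratio under a set limit after plate pattern correction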;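 further: plate controls were neutral control wells without compound for no effect and CRF at EC100 for full effect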
CSN deneddyl inh – inhibitors of CSN-mediated cullin deneddylation, primary screen, biochemical, fluorescence polarization, uHTS; COP9 signalosome complex subunit 5 (Homo sapiens), Q92905; Purified CSN, SCF-Nedd8-OG deneddylation; inhibition, % at 12.5 µM; hit rate 0.38% among 360,000;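 active means pattern-corrected inhibition above about 35%, with an unprinted fluorescence ratio check between 0.5 and 1.5, limit read from the data, passing the limit was not always enough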;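 further: 0% = enzyme with substrate and 100% = substrate without enzyme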
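Test system: Human Csn5 produced in HEK293T cells | Compound: 12.5 µM single point | Times: 90 min, room temperature | Signal: Fluorescence polarization readout | Read-out basis: % inhibition of substrate cleavage by Csn5 | Controls: no-enzyme wells high, enzyme-with-substrate wells low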
caTPT1 confirm – Candida albicans TPT1 inhibitors, confirmation, biochemical, fluorescence polarization, triplicate. shares compounds with TPT1 inh. recombinant caTPT1, RNase T1 coupled. inhibition, % at 5 µM. hit rate 74% among 2,400. AID 2149, 2009;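 active means inhibition above the primary screen limit, the mean inhibition of all tested compounds plus 3 SD, cut at about 25% in these data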
RNase T1 inh – RNase T1 inhibitors, counter-screen for TPT1 inhibitor project, biochemical, fluorescence polarization; shares compounds with TPT1 inh; RNase T1 cleavage, 1536-well; inhibition, % at 5 µM; hit rate 83% among 2,400; AID 2153, 2009;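 active means inhibition above the solvent-only control well mean plus 3 SD, limit set per screening run, cut at about 23% in these data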;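 further: plate controls were DMSO wells with enzyme for no effect and wells without RNase T1 for full effect; inhibitors block cleavage so intact labeled substrate keeps polarization high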
Target sequence (P00651 whole entry, looked up): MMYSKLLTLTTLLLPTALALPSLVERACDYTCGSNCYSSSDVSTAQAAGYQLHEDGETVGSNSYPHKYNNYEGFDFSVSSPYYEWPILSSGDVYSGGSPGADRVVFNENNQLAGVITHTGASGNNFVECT
Numbers without * were called inactive; i = inactive; x = no result shown; + = active, no number. Sampled rows, rich in hits. Any-hit rate of the full collection: about 2.3%.

SMILES | TPT1 inh | Rpn11 inh | HNF4A DNA FP | CRFBP-R2 block | CRFBP-R2 agonist | CSN deneddyl inh | caTPT1 confirm | RNase T1 inh
CCC(=O)NC(=S)Nc1ccccc1OC | -1.9 | i | 0.9 | 15.8 | 2.1 | -0.1 | x | x
CC(NC(=O)c1ccc(Br)cc1)C(=O)NC1=NCCS1 (stereo unspecified) | -0.1 | i | -1.2 | -10.6 | -0.2 | -2.9 | x | x
CCCSc1nc2c(c(=O)n1-c1ccc(OCC)cc1)SCC2 | 1.4 | i | -1.0 | 9.4 | -1.3 | 3.6 | x | x
CSC1=NSC2=NC(=O)/C(=C\c3coc4ccccc4c3=O)C(=N)N12 | 62.1* | i | 47.7 | -200.9 | 197.1* | 54.7 | 60.9* | 64.5*
Cn1c(=O)oc2cc(S(=O)(=O)N3CCCC3)ccc21 | 1.1 | i | 4.5 | 26.7 | -5.9 | 5.0 | x | x
O=[N+]([O-])c1ccc(N2CCCCC2)cc1N1CCOCC1 | 25.3* | i | 3.2 | 22.1 | -2.3 | 3.7 | 9.0 | 11.7
N#Cc1c(C(F)(F)F)cc(-c2ccccc2)nc1SCc1nc(N)nc(N2CCOCC2)n1 | 46.5* | i | 29.0 | -81.9 | 68.9* | 60.5* | 55.6* | 59.8*
CN(C)c1ccc(/C=C(\C#N)C(=O)Nc2nc3c(s2)CCN(Cc2ccccc2)C3)cc1 | + | x | 66.2 | -459.0 | 345.2* | 29.3 | 131.8* | 146.2*
CCOc1ccc(N2C(=O)CNC2=S)cc1 | -1.1 | i | -0.8 | -1.4 | 0.1 | -3.0 | x | x
CN(C)c1ccc(/C=C(/NC(=O)c2ccccc2Cl)C(=O)NCCN2CCOCC2)cc1 | 47.5* | i | 4.7 | 4.4 | 1.2 | 4.6 | 120.3* | 128.5*
N=C1/C(=C\c2coc3ccccc3c2=O)C(=O)N=C2SC(c3ccncc3)=NN12 | 79.0* | x | 52.2 | -117.5 | 158.6* | 70.2 | 70.6* | 84.2*
NC(=O)/C(N=Nc1ccccc1)=N/Nc1ccccc1 | 3.0 | i | 4.4 | 5.8 | -1.7 | -2.8 | x | x
O=C(/C=C/c1ccco1)N1CCC(Cc2ccccc2)CC1 | 130.8* | i | -10.6 | 13.0 | -11.7 | 18.9 | 2.4 | 2.3
O=C(COC(=O)CNC(=O)c1ccccc1F)Nc1ccc2c(c1)OCCO2 | 55.5* | i | 4.2 | -4.8 | -0.7 | -3.1 | 4.2 | 5.9
COCCNC(=O)C1(C)CCCN(Cc2cc(C(F)(F)F)ccc2Cl)C1 (stereo unspecified) | x | i | -0.9 | x | x | -0.1 | x | x
COc1ccc(-n2c(O)c(/C=N/NS(=O)(=O)c3cc(C)ccc3C)c3ccccc3c2=O)cc1OC | 109.2* | x | 146.5 | -153.8 | 111.0* | 55.6 | 94.3* | 97.6*
O=C1S/C(=C\c2ccc(N3CCOCC3)o2)C(=O)N1Cc1ccc(F)cc1 | 141.6* | x | 130.1 | -9.4 | 31.7 | 115.3 | 168.3* | 164.7*
CCOC(=O)c1sc(NCc2ccco2)c(-c2nc3ccccc3s2)c1N | 25.8* | i | 14.2 | -9.6 | 2.4 | 13.1 | 27.7* | 39.3*
CCCCCc1c(C)nc(N2CCc3ccccc32)[nH]c1=O | x | i | -0.2 | 4.7 | -1.2 | -4.8 | x | x
C=CCN1C(=O)N/C(=C/c2ccc(N3CCOCC3)o2)C1=O | 28.9* | x | x | x | x | x | 104.6* | 112.5*
O=C1S/C(=C/c2ccc(N3CCOCC3)o2)C(=O)N1Cc1ccc(F)cc1 | 136.5* | x | 187.1 | -132.1 | 114.3* | 132.0 | 163.0* | 162.1*
O=C(COC(=O)/C=C/c1ccc(Br)o1)Nc1ccc2[nH]c(=O)[nH]c2c1 | -5.2 | i | -46.4 | x | x | 39.4 | x | x
O=C(O)c1ccc(/C=C2\SC(=S)N(NC(=O)c3ccccc3)C2=O)cc1 | 11.3 | i | 1.3 | 1.6 | -1.7 | -6.5 | x | x
O=C(NCC(=O)N1CCCCCCC1)c1ccco1 | x | i | 1.6 | 3.1 | 0.1 | 3.6 | x | x
CC(C)(C)c1ccc(C(=O)OCc2c(-c3ccccc3)ncc3ccccc23)cc1 | x | i | 2.2 | -12.7 | 6.3 | 0.9 | x | x
SMILES | TPT1 inh | Rpn11 inh | HNF4A DNA FP | CRFBP-R2 block | CRFBP-R2 agonist | CSN deneddyl inh | caTPT1 confirm | RNase T1 inh
CCN1C(=O)/C(=C\N2CCCc3ccccc32)SC1=S | 1.1 | i | 0.8 | -5.1 | 3.2 | 0.2 | x | x
O=C(C1=C(O)C(=O)N(CCN2CCOCC2)C1c1cccs1)c1cc2ccccc2o1 (stereo unspecified) | 55.4* | i | 5.5 | 3.1 | -0.2 | 0.3 | 7.2 | 13.6
CC(C)c1onc(C(=O)N2CCN(c3ccc(F)cc3)CC2)c1[N+](=O)[O-] | -1.1 | i | -1.9 | 4.3 | -0.9 | 1.6 | x | x
N#C/C(=C/c1ccncc1)c1nc2ccccc2s1 | 30.2* | x | 6.2 | -60.3 | 23.5 | 13.2 | 14.3 | 20.7
Cn1c(C(=O)NC2CCCCC2)cc2c(=O)n(C)c3ccccc3c21 | 66.5* | i | 2.0 | -41.8 | -0.3 | 2.5 | 1.9 | 0.7
COC(=O)c1sccc1NC(=O)c1ccc2c(c1)OCO2 | -0.2 | i | -0.1 | -7.8 | -0.7 | -3.6 | x | x
CCCCn1c(-c2csc(C(C)C)c2)n[nH]c1=S | 60.8* | i | -2.1 | -7.7 | 0.3 | -12.2 | 5.8 | 7.6
Cc1ccc(NC(=O)c2cccc(C(F)(F)F)c2)cc1NC(=O)c1[nH]cnc1C(N)=O | x | i | -0.2 | 10.7 | 0.7 | 4.0 | x | x
Cc1cc(NCCCN(C)C)n2c(nc3ccccc32)c1C#N | 3.3 | i | -4.1 | -15.2 | -0.1 | 4.5 | x | x
C/C(=N\NC(=O)c1c(C)nc2ccccn12)c1ccc(O)cc1O | 35.0* | i | 4.9 | -4.7 | 27.7 | 3.2 | 37.6* | 41.3*
N=c1oc2cc(O)ccc2cc1C(=O)Nc1ccc(Br)cc1 | 8.1 | i | 26.0 | -11.6 | 42.0 | 7.9 | x | x
CC(=O)Oc1ccc(C(=O)Nc2ccccc2C(=O)N2CCCC2)cc1 | 49.1* | i | 0.9 | 18.9 | -1.6 | -0.3 | 3.9 | 7.9
CC1(C)CC(c2nc(-c3ccc(Cl)cc3)cs2)CCS1 (stereo unspecified) | 0.0 | i | 1.4 | -39.8 | 7.2 | 2.5 | x | x
